Measurements taken from paper PMC5154386 (Journal of medicinal chemistry, 2015).
In brackets after ≈: the same amount, converted by molar mass.

What was measured:
Pythium insidiosum = details: in vitro; cited from earlier work
[1] = cited from earlier work
MRSA (III) = assay: Antibacterial MIC determination; assay type: cell-based; details: Staphylococcus aureus
Summary of the method: (§1)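 MICs in μg/mL against a panel of 11 Gram-positive strains (including MRSA strains and VRE) and six Gram-negative strains. The panel held strains both susceptible and resistant to the parent aminoglycoside, each coded by a roman numeral. Each determination was run at least in duplicate.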

[2] = tested on: S. aureus NRS383 (USA 200) (VII); assay: Antibacterial MIC determination; assay type: cell-based; details: Staphylococcus aureus, NRS383|USA200
Summary of the method: as §1

[3] = tested on: S. aureus NRS385 (USA 300) (VIII); assay: Antibacterial MIC determination; assay type: cell-based; details: Staphylococcus aureus, NRS385|USA300
Summary of the method: as §1

[4] = tested on: AAC(3), AAC(2′), and AAC(6′); assay: TLC assessment of modification by AACs alone and together; assay type: biochemical; details: for modification by three AACs used simultaneously (TLC): AAC(3), AAC(2′) and AAC(6′) simultaneously
[5] = tested on: various yeast strains and filamentous fungi; assay: Antifungal MIC, summary over the fungal strains tested; assay type: cell-based, Candida and Aspergillus species; details: for MIC values, range: range over the fungal strains tested; for MIC of sulfone relative to MIC of corresponding thioether: collection of fungal strains, generally
[6] = tested on: various yeast strains (C. albicans); assay: In vitro combination study with POS, summary over yeast strains; assay type: cell-based; details: for lowering of the MIC value by POS: in combination with POS; for FICI values, range: with POS, all tested fungal strains (except 3d against strain A)
Summary of the method: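 Posaconazole was tested in combination with the test compound against yeast strains, both azole-resistant and azole-susceptible. FICI = (MIC of A in combination / MIC of A alone) + (MIC of B in combination / MIC of B alone). FICI ≤ 0.5 was scored synergy, 0.5 < FICI < 4 no interaction, and FICI ≥ 4 antagonism.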

[7] = tested on: C. albicans ATCC 64124 (strain B); assay: Time-kill assay; assay type: cell-based; details: for time-kill activity at subinhibitory concentration: 1/2 MIC, 24 h period; for time to complete fungal cell death: at MIC
[8] = tested on: Aspergillus nidulans ATCC 38163 (H); assay: Antifungal MIC determination; assay type: cell-based; details: Aspergillus nidulans (strain H)
[9] = tested on: C. albicans ATCC 10231 (strain A); assay: Spontaneous frequency of resistance; assay type: cell-based
[10] = tested on: murine red blood cells (mRBCs); assay: Hemolytic assay; assay type: cell-based, mouse; details: for hemolysis: at higher concentrations
Summary of the method: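 Hemolysis was measured on murine red blood cells exposed to the test compounds. Gramicidin, amphotericin B and the parent aminoglycoside were run as comparators.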

A549 cell line = assay: Mammalian cell cytotoxicity assay; assay type: cell-based
BEAS-2B cell line = assay: Mammalian cell cytotoxicity assay; assay type: cell-based
[11] = tested on: Gram-negative bacterial strains tested; assay: Antibacterial MIC, summary over the Gram-negative panel; assay type: cell-based
E. coli MC1061 (XIV) = assay: Antibacterial MIC determination; assay type: cell-based; details: Escherichia coli
Summary of the method: as §1

[12] = tested on: K. pneumoniae ATCC 27736 (XV); assay: Antibacterial MIC determination; assay type: cell-based; details: Klebsiella pneumoniae, ATCC27736
Summary of the method: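 MIC in μg/mL against a panel of Gram-positive and Gram-negative strains that includes strains susceptible and resistant to the parent aminoglycoside; each determination done at least in duplicate.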

[13] = tested on: tested Gram-positive bacteria; assay: Antibacterial MIC, summary over the Gram-positive panel; assay type: cell-based; details: iv
Summary of the method: as §1

S. aureus ATCC 29213 (V) = assay: Antibacterial MIC determination; assay type: cell-based; details: Staphylococcus aureus, ATCC29213
Summary of the method: as §1

[14] = at 50× MIC, MIC as in combination with POS

NC[C@@H]1O[C@H](O[C@H]2[C@@H](O)[C@H](O[C@@H]3[C@@H](O)[C@H](N)C[C@H](N)[C@H]3O[C@H]3O[C@H](CN)[C@@H](O)[C@H](O)[C@H]3N)O[C@@H]2CO)[C@H](N)[C@@H](O)[C@@H]1O [NEO, neomycin B]
concentration displaying antifungal activity (antifungal MIC) (Pythium insidiosum): 64 µg/mL

[H]/N=C(/N)N[C@H]1[C@H](O)[C@@H](O)[C@H](O[C@@H]2O[C@@H](C)[C@](O)(C=O)[C@H]2O[C@@H]2O[C@@H](CO)[C@H](O)[C@@H](O)[C@@H]2NC)[C@@H](N/C(N)=N\[H])[C@@H]1O [STR, streptomycin]
concentration displaying antifungal activity (antifungal MIC) (Pythium insidiosum): 64 µg/mL | safe serum concentration [1]: 30 to 40 µg/mL

CCCCCCCCCCCCCCSC[C@@H]1O[C@@H](O[C@@H]2[C@@H](O)[C@H](O[C@@H]3O[C@@H](CN)[C@H](O)[C@@H](O)[C@@H]3N)[C@@H](N)C[C@H]2N)[C@@H](O)[C@H](N)[C@H]1O [Compound 3d]
MIC (MRSA (III)): 32 to 64 µg/mL (≈ 46 to 92 µM) | MIC [2]: 8 to 16 µg/mL (≈ 11.5 to 23 µM) | MIC [3]: 16 to 32 µg/mL (≈ 23 to 46 µM) | modification by three AACs used simultaneously (TLC) [4]: only the 3-monoacetylated product was obtained | MIC values, range [5]: ≤1.95 to 15.6 µg/mL | lowering of the MIC value by POS [6]: 2–8 fold | FICI values, range [6]: 0.07 to 0.31 | time-kill activity at subinhibitory concentration [7]: fungistatic activity | time to complete fungal cell death [7]: 12 h

CCCCCCCCCCCCSC[C@@H]1O[C@@H](O[C@@H]2[C@@H](O)[C@H](O[C@@H]3O[C@@H](CN)[C@H](O)[C@@H](O)[C@@H]3N)[C@@H](N)C[C@H]2N)[C@@H](O)[C@H](N)[C@H]1O [Compound 3c]
times better than KANB [8]: 64 times | MIC values, range [5]: ≤1.95 to 31.2 µg/mL | lowering of the MIC value by POS [6]: 4–16 fold | FICI values, range [6]: 0.07 to 0.31 | mutants ([9]; 3c (8 μg/mL) and POS (0.25 μg/mL), 96 h incubation): 24 colonies | spontaneous frequency rate of resistance ([9]; combination of 3c and POS): 2.4 × 10^−7 | time-kill activity at subinhibitory concentration [7]: fungistatic activity | time to complete fungal cell death [7]: 24 h | mRBCs lysed ([10]; 50× MIC, MIC as in combination with POS): 60% | less hemolytic than AmB [10, 14]: ~ 30% | less hemolytic than gramicidin [10, 14]: ~ 20%

CCCCCCCCSC[C@@H]1O[C@@H](O[C@@H]2[C@@H](O)[C@H](O[C@@H]3O[C@@H](CN)[C@H](O)[C@@H](O)[C@@H]3N)[C@@H](N)C[C@H]2N)[C@@H](O)[C@H](N)[C@H]1O [Compound 3a]
hemolysis [10]: little to no hemolysis | toxicity (A549 cell line): little to no toxicity | toxicity (BEAS-2B cell line): little to no toxicity

NC[C@H]1O[C@H](O[C@H]2[C@H](O)[C@@H](O[C@H]3O[C@H](CO)[C@@H](O)[C@H](N)[C@H]3O)[C@H](N)C[C@@H]2N)[C@H](N)[C@@H](O)[C@@H]1O [KANB, kanamycin B, reference compound]
MIC [11]: ≤ 16 µg/mL | modification by three AACs used simultaneously (TLC) [4]: converted to a diacetylated adduct | modification by a single AAC (TLC) ([4]; individually subjected to AAC(3), AAC(2′), or AAC(6′) overnight): completely converted to its corresponding monoacetylated product | hemolysis [10]: little to no hemolysis | toxicity (A549 cell line): little to no toxicity | toxicity (BEAS-2B cell line): little to no toxicity

CNC(C)C1CCC(N)C(OC2C(N)CC(N)C(OC3OCC(C)(O)C(NC)C3O)C2O)O1 (stereo not shown) [GEN, gentamicin]
concentration displaying antifungal activity (antifungal MIC) (Pythium insidiosum): 64 µg/mL | safe serum concentration [1]: 30 to 40 µg/mL

CC[C@@H]([C@H](C)O)n1ncn(-c2ccc(N3CCN(c4ccc(OC[C@@H]5CO[C@@](Cn6cncn6)(c6ccc(F)cc6F)C5)cc4)CC3)cc2)c1=O [POS, posaconazole, reference compound]
reduction of the MIC values of POS ([6]; in the presence of 3c): 16–64 fold | reduction of the MIC values of POS ([6]; in the presence of 3d): 16–32 fold

CCCCCCCCCCCCS(=O)(=O)C[C@@H]1O[C@@H](O[C@@H]2[C@@H](O)[C@H](O[C@@H]3O[C@@H](CN)[C@H](O)[C@@H](O)[C@@H]3N)[C@@H](N)C[C@H]2N)[C@@H](O)[C@H](N)[C@H]1O [Compound 4c]
MIC of sulfone relative to MIC of corresponding thioether [5]: ≤ 2 fold dilution

CCCCCCCCCCCCCCCCSC[C@@H]1O[C@@H](O[C@@H]2[C@@H](O)[C@H](O[C@@H]3O[C@@H](CN)[C@H](O)[C@@H](O)[C@@H]3N)[C@@H](N)C[C@H]2N)[C@@H](O)[C@H](N)[C@H]1O [Compound 3e]
times better than FLC [8]: 32 times | times better than KANB [8]: 64 times | MIC values, range [5]: 1.95 to 3.9 µg/mL | times more effective than KANB ([5]; several of the tested yeast strains): 32 times

NC[C@@H]1O[C@H](O[C@H]2[C@@H](O)[C@H](O[C@@H]3[C@@H](O)[C@H](N)C[C@H](N)[C@H]3O[C@H]3O[C@H](CO)[C@@H](O)[C@H](O)[C@H]3N)O[C@@H]2CO)[C@H](N)[C@@H](O)[C@@H]1O [PAR, paromomycin]
concentration displaying antifungal activity (antifungal MIC) (Pythium insidiosum): 64 µg/mL | safe serum concentration [1]: 30 to 40 µg/mL

CCCCCCCCCCCCCCS(=O)(=O)C[C@@H]1O[C@@H](O[C@@H]2[C@@H](O)[C@H](O[C@@H]3O[C@@H](CN)[C@H](O)[C@@H](O)[C@@H]3N)[C@@H](N)C[C@H]2N)[C@@H](O)[C@H](N)[C@H]1O [Compound 4d]
MIC of sulfone relative to MIC of corresponding thioether [5]: ≤ 2 fold dilution

NC[C@H]1O[C@H](O[C@H]2[C@H](O)[C@@H](O[C@H]3O[C@H](CO)[C@@H](O)[C@H](N)[C@H]3O)[C@H](N)C[C@@H]2N)[C@H](O)[C@@H](O)[C@@H]1O [KANA, kanamycin A]
MIC (E. coli MC1061 (XIV)): 8 to 16 µg/mL (≈ 16.5 to 33 µM) | MIC [12]: 16 to 32 µg/mL (≈ 33 to 66 µM) | MIC [13]: > 128 µg/mL

CCCCCCCCCCSC[C@@H]1O[C@@H](O[C@@H]2[C@@H](O)[C@H](O[C@@H]3O[C@@H](CN)[C@H](O)[C@@H](O)[C@@H]3N)[C@@H](N)C[C@H]2N)[C@@H](O)[C@H](N)[C@H]1O [Compound 3b]
MIC (S. aureus ATCC 29213 (V)): 16 to 32 µg/mL (≈ 25 to 50 µM) | MIC [3]: 32 to 64 µg/mL (≈ 50 to 100 µM) | hemolysis [10]: little to no hemolysis | toxicity (A549 cell line): little to no toxicity | toxicity (BEAS-2B cell line): little to no toxicity
